Results reported in ChEMBL document CHEMBL5678806, “NMS-P937, an orally available, specific small-molecule polo-like kinase 1 inhibitor with antitumor activity in solid and hematologic malignancies” (Mol Cancer Ther, 2012).
Calls of active or inactive are those of the source. The rule behind the calls is not given here.

Assays:
NCI-H1437 = assay: Antiproliferative activity against human NCI-H1437 cells assessed as inhibition of cell growth incubated for 72 hrs by cell-titer glo assay; assay type: functional, cell-based; conditions: NCI-H1437, 72 h
Method in brief: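 Cells from ATCC or ECACC, kept in supplier-recommended medium with 1% penicillin-streptomycin at 37°C, 5% CO₂. Seeded at 10,000–30,000/cm² (adherent) or 100,000/mL (nonadherent) in medium with 10% fetal calf serum. Dosed after 24 h in duplicate with serial dilutions. Viable cells read by CellTiter-Glo 72 h later. IC50 from sigmoidal fit. At least two independent experiments.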

HT-29 [1] = assay: Antitumor activity against human HT-29 cells xenografted in nu/nu mouse assessed as tumor growth inhibition at 45 mg/kg, po administered for 3 days and measured after 1 day relative to control; assay type: functional; conditions: HT-29, 72 h, time 3 day, read-out: TGI
COLO-678 = assay: Antiproliferative activity against human COLO-678 cells assessed as inhibition of cell growth incubated for 72 hrs by cell-titer glo assay; assay type: functional, cell-based; conditions: COLO-678, 72 h
Method in brief: (§1)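 Cells seeded 10,000–30,000/cm² (adherent) or 100,000/mL (suspension) in medium with 10% fetal calf serum; after 24 h treated in duplicate with serial dilutions for 72 h. Viable cells read by CellTiter-Glo luminescence; IC50 from sigmoidal fit; at least two independent experiments.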

A2780 [2] = assay: Antiproliferative activity against human A2780 cells assessed as inhibition of cell growth incubated for 72 hrs by cell-titer glo assay; assay type: functional, cell-based; conditions: A2780, 72 h; method in brief: as §1
[3] = target: Calcium/calmodulin-dependent protein kinase type 1 (Homo sapiens) (UniProt Q14012); assay: Inhibition of recombinant human CaMKI assessed as residual activity at 1 uM relative to control
Chain of Calcium/calmodulin-dependent protein kinase type 1 (Homo sapiens) (Q14012 whole entry, looked up): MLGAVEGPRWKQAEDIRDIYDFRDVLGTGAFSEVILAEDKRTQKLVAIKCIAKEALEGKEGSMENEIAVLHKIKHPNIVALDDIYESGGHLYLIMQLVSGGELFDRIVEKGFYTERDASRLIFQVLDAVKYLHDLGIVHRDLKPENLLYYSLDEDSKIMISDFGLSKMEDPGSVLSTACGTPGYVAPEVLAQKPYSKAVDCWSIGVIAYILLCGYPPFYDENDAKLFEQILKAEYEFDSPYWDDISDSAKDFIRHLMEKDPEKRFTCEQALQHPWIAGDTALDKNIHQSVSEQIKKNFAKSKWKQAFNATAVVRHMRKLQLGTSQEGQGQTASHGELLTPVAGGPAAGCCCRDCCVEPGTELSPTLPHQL

[4] = target: cAMP-dependent protein kinase catalytic subunit PRKX (Homo sapiens) (UniProt P51817); assay: Inhibition of N-terminal 6His-tagged recombinant full-length human PrKX expressed in baculovirus infected Sf21 cells assessed as residual activity at 1 uM relative to control
Chain of cAMP-dependent protein kinase catalytic subunit PRKX (Homo sapiens) (P51817 whole entry): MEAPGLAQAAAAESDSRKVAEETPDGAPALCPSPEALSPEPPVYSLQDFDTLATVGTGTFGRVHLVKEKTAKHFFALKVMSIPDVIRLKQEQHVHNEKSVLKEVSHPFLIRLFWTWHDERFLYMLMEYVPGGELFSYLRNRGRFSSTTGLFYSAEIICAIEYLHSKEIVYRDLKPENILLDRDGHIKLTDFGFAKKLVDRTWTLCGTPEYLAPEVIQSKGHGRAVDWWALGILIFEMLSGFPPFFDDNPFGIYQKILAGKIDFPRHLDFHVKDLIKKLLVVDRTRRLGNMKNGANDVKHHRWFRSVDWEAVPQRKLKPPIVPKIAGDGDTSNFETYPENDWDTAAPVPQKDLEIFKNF

[5] = target: Tyrosine-protein kinase ABL2 (Mus musculus) (UniProt Q4JIM5); assay: Inhibition of N-terminal His6-tagged recombinant mouse Arg (27 to end residues) expressed in Sf21 cells assessed as residual activity at 1 uM relative to control
Chain of Tyrosine-protein kinase ABL2 (Mus musculus) (Q4JIM5 whole entry): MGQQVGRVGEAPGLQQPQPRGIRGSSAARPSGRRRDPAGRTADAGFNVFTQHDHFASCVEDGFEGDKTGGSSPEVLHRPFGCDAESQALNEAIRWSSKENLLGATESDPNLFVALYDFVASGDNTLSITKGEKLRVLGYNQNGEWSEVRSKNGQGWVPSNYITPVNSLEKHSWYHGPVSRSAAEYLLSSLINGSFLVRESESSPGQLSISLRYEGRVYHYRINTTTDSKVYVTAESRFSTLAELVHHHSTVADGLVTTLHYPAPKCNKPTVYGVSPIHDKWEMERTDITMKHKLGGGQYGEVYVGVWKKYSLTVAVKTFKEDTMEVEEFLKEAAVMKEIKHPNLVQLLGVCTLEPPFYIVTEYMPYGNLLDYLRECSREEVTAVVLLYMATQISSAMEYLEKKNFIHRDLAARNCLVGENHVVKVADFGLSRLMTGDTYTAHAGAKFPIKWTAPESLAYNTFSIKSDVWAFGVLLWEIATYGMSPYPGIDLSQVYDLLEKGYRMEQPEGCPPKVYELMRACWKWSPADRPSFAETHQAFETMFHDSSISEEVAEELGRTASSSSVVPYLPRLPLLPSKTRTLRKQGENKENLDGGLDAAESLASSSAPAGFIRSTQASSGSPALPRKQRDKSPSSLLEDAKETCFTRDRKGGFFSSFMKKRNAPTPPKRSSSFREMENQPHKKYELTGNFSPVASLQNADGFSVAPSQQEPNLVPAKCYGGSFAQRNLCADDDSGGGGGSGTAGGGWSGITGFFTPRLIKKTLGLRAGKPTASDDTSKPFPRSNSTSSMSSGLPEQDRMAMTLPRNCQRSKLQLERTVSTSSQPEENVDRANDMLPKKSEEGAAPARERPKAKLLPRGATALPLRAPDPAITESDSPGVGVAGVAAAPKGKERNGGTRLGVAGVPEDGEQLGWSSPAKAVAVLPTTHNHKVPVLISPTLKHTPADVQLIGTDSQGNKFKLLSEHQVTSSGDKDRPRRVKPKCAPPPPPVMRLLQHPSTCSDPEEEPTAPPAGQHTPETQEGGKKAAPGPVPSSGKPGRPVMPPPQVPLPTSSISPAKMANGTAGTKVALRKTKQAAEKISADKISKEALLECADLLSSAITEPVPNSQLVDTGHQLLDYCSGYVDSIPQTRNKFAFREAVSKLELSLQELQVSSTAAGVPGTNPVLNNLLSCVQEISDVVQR

HT-29 [6] = assay: Antiproliferative activity against human HT-29 cells assessed as inhibition of colony formation at <= 8 nmol/L incubated for 72 hrs and measured after 18 days by crystal violet staining based analysis; assay type: functional, cell-based
Method in brief: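 HT29 colon adenocarcinoma cells exposed to a range of concentrations for 72 h, then compound removed and cells replated and grown 18 days in compound-free medium; colony formation scored.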

Insulin receptor = Insulin receptor (Homo sapiens, UniProt P06213); assay: Inhibition of IR (unknown origin) in presence of [gamma-33P]ATP
[7] = target: Tyrosine-protein kinase Fes/Fps (Homo sapiens) (UniProt P07332); assay: Inhibition of N-terminal His6-tagged recombinant full length human Fes expressed in baculovirus infected Sf21 cells assessed as residual activity at 0.1 uM relative to control
[8] = target: Serine/threonine-protein kinase pim-1 (Homo sapiens, UniProt P11309); assay: Inhibition of PIM1 (unknown origin) in presence of [gamma-33P]ATP
Chain of Serine/threonine-protein kinase pim-1 (P11309 whole entry): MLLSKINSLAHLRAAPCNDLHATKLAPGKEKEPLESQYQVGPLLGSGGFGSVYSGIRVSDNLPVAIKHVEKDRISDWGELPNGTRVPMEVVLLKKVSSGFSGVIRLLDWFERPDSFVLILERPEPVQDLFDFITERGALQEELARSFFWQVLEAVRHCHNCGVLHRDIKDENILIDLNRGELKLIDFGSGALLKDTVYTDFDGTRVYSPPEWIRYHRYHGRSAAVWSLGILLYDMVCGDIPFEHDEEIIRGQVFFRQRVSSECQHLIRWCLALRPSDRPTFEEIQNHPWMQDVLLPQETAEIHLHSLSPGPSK

LS174T = assay: Antiproliferative activity against human LS174T cells assessed as inhibition of cell growth incubated for 72 hrs by cell-titer glo assay; assay type: functional, cell-based
Method in brief: (§2)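 Cells seeded at 10,000–30,000/cm² (adherent) or 100,000/mL (nonadherent) in medium with 10% fetal calf serum; after 24 h, treated in duplicate with serial dilutions for 72 h. Viable cell number read by CellTiter-Glo luminescence; IC50 from sigmoidal fit; at least two independent experiments.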

SW1417 = assay: Antiproliferative activity against human SW1417 cells assessed as inhibition of cell growth incubated for 72 hrs by cell-titer glo assay; assay type: functional, cell-based; conditions: SW1417, 72 h
[9] = target: Ribosomal protein S6 kinase alpha-2 (Homo sapiens) (UniProt Q15349); assay: Inhibition of N-terminal His6-tagged recombinant full-length human Rsk3 expressed in Sf21 cells assessed as residual activity at 1 uM relative to control
[10] = AUC in Sprague-Dawley rat at 10 mg/kg, po by LC-MS analysis; assay type: ADME, organism-based; conditions: in vivo
A2780 [11] = assay: In vivo inhibition of PLK1 in human A2780 cells xenografted in nu/nu mouse assessed as decreased TCTP phosphorylation on Ser46 at 60 mg/kg, po administered for 2 hrs by immunohistochemistry analysis; assay type: functional, organism-based
[12] = Antiproliferative activity against human MEC-1 cells assessed as inhibition of cell growth incubated for 72 hrs by cell-titer glo assay; assay type: functional, cell-based; conditions: MEC1, 72 h; method in brief: as §2
[13] = target: Homeodomain-interacting protein kinase 1 (Homo sapiens) (UniProt Q86Z02); assay: Inhibition of N-terminal 6His-tagged recombinant human HIPK1 (158 to 555 residues) expressed in baculovirus infected Sf21 cells assessed as residual activity at 1 uM relative to control
Chain of Homeodomain-interacting protein kinase 1 (Homo sapiens) (Q86Z02 whole entry, looked up, the tested form may be a part): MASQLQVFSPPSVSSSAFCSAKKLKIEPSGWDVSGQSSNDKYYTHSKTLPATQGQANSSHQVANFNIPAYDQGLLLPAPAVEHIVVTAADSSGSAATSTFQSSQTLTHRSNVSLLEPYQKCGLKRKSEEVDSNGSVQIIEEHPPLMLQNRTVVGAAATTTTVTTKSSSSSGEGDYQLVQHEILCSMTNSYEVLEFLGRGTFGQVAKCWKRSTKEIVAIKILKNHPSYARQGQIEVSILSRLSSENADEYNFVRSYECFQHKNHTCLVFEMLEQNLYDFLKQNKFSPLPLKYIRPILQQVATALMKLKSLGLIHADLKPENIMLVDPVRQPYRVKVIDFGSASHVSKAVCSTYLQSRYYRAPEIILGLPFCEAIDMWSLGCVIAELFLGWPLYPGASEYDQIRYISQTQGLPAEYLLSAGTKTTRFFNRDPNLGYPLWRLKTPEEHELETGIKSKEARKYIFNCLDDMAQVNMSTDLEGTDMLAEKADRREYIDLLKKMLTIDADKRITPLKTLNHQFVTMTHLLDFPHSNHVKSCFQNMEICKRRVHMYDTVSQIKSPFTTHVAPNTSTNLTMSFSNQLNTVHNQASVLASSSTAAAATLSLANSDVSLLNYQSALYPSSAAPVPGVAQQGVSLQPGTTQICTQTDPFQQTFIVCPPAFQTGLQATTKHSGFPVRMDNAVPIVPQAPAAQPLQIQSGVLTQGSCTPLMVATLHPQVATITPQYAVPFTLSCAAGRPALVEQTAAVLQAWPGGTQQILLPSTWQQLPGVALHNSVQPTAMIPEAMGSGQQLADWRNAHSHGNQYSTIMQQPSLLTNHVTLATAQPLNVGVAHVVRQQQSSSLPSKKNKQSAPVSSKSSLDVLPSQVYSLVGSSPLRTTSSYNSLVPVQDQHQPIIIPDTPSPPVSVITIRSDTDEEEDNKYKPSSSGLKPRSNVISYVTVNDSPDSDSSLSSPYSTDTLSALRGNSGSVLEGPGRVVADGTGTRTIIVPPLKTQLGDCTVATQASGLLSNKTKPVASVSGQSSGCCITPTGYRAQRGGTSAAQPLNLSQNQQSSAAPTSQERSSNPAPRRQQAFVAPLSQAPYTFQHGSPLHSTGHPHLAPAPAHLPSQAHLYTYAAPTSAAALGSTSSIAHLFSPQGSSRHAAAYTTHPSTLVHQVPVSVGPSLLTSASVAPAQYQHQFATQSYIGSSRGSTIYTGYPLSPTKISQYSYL

[14] = target: RAF proto-oncogene serine/threonine-protein kinase (Homo sapiens) (UniProt P04049); assay: Inhibition of N-terminal GST-tagged recombinant human c-RAF (306 to 648 residues) expressed in Sf9 cells assessed as residual activity at 0.1 uM relative to control
SN12C = assay: Antiproliferative activity against human SN12C cells assessed as inhibition of cell growth incubated for 72 hrs by cell-titer glo assay; assay type: functional, cell-based
[15] = target: Epidermal growth factor receptor (Homo sapiens, UniProt P00533); assay: Inhibition of EGFR1 (unknown origin) in presence of [gamma-33P]ATP
[16] = target: ALK tyrosine kinase receptor (Homo sapiens) (UniProt Q9UM73); assay: Inhibition of N-terminal His6-tagged recombinant human ALK (1058 to end residues) expressed in baculovirus infected Sf21 cells assessed as residual activity at 0.1 uM relative to control
786-0 = assay: Antiproliferative activity against human 786-0 cells assessed as inhibition of cell growth incubated for 72 hrs by cell-titer glo assay; assay type: functional, cell-based; conditions: 786-0, 72 h; method in brief: as §1
[17] = target: Protein-tyrosine kinase 6 (Homo sapiens, UniProt Q13882); assay: Inhibition of BRK (unknown origin) in presence of [gamma-33P]ATP
Chain of Protein-tyrosine kinase 6 (Q13882 whole entry): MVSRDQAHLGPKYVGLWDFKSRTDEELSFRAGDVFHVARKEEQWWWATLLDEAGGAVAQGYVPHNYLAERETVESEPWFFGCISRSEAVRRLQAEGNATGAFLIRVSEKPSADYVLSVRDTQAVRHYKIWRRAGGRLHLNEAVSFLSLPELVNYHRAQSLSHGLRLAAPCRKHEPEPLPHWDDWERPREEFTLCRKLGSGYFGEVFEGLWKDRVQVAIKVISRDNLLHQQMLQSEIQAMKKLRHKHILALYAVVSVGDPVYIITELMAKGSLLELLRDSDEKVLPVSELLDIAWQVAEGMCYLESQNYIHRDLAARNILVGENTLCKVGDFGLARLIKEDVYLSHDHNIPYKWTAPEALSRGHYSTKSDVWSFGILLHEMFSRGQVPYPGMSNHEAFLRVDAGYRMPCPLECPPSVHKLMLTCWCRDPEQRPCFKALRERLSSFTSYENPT

[18] = target: Dual specificity mitogen-activated protein kinase kinase 7 (Homo sapiens) (UniProt O14733); assay: Inhibition of N-terminal GST-tagged recombinant human MKK7beta (2 to end residues) expressed in E. coli assessed as residual activity at 0.1 uM relative to control
[19] = target: Casein kinase I isoform gamma-3 (Homo sapiens) (UniProt Q9Y6M4); assay: Inhibition of N-terminal 6His-tagged recombinant human CK1gamma3 (1 to 330 residues) expressed in baculovirus infected Sf21 cells assessed as residual activity at 1 uM relative to control
Chain of Casein kinase I isoform gamma-3 (Homo sapiens) (Q9Y6M4 whole entry, looked up, the tested form may be a part, canonical isoform): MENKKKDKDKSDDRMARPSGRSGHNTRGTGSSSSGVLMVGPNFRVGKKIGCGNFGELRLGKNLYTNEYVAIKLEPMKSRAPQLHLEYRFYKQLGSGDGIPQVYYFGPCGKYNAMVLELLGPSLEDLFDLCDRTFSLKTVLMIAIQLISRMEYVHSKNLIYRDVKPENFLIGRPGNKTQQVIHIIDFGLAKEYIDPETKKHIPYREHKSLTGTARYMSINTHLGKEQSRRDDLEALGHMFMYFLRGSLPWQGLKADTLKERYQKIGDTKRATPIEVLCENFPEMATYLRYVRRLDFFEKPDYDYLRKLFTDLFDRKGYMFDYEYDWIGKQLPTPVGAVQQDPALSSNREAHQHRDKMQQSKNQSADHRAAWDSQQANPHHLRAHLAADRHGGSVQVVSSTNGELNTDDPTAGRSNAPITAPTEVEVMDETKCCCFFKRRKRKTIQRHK

[20] = Cmax in Beagle dog at 5 mg/kg, po by LC-MS analysis; assay type: ADME, organism-based, Canis lupus familiaris; conditions: in vivo
[21] = target: Casein kinase I homolog 1 (Saccharomyces cerevisiae S288c) (UniProt P23291); assay: Inhibition of yeast CK1 assessed as residual activity at 0.1 uM relative to control
Chain of Casein kinase I homolog 1 (Saccharomyces cerevisiae S288c) (P23291 whole entry): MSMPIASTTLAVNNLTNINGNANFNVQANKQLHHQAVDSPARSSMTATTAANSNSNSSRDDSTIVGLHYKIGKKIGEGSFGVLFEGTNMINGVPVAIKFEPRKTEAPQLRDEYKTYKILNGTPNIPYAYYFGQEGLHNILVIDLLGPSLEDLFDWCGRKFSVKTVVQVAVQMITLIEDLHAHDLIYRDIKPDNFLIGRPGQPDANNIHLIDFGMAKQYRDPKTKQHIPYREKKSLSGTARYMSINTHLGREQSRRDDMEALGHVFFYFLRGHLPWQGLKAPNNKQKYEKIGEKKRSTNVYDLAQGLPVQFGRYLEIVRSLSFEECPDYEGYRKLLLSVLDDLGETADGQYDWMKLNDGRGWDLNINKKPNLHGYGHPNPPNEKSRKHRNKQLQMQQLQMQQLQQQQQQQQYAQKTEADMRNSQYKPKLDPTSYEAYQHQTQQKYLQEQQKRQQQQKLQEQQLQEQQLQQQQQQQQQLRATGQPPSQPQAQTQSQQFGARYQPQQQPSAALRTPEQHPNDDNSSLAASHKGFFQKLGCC

## CN1CCN(c2ccc(OC(F)(F)F)c(Nc3ncc4c(n3)-c3c(c(C(N)=O)nn3CCO)CC4)c2)CC1 [ONVANSERTIB]
NCI-H1437
  IC50: 39 nM
HT-29 [1]
  inhibition in vivo at 45 mg/kg: 72%
COLO-678
  IC50: 354 nM
A2780 [2]
  IC50: 40 nM
[3]
  Activity: 87%
[4]
  Activity: 69%
[5]
  Activity: 85%
HT-29 [6]
  Activity: Active
Insulin receptor
  IC50: > 10000 nM
[7]
  Activity: 73%
[8]
  IC50: > 10000 nM
LS174T
  IC50: 164 nM
SW1417
  IC50: 606 nM
[9]
  Activity: 84%
[10]
  AUC: 46.4 µM·h
A2780 [11]
  inhibition: Active
[12]
  IC50: 112 nM
[13]
  Activity: 90%
[14]
  Activity: 93%
SN12C
  IC50: 62 nM
[15]
  IC50: > 10000 nM
[16]
  Activity: 145%
786-0
  IC50: 129 nM
[17]
  IC50: > 10000 nM
[18]
  Activity: 85%
[19]
  Activity: 39%
[20]
  Cmax: 1200 nM
[21]
  Activity: 42%
